Rows were chosen to be rich in hits. Some 3.9% of all compounds tested hit in one or more screens of this group.
CHRM1 PAM: human M1 muscarinic receptor positive allosteric modulators, primary screen, CHO-K1 cells, Fluo-8 calcium fluorescence, 1536-well. Muscarinic acetylcholine receptor M1 (Homo sapiens), P11229. CHO-K1 hM1, ACh EC20; 0% = ACh EC20, 100% = maximal ACh. activation, % at 3 µM. 360,000 tested, 0.088% active; in the data active = activation above about 19%, passing the limit was not always enough
M1 ag: human M1 muscarinic receptor agonists, primary screen, Fluo-8 calcium fluorescence, CHO-K1 cells, HTS | 360,000 tested, 0.33% active | CHO-K1 hM1, agonist mode; 0% DMSO, 100% acetylcholine EC100 | AID 588814, 2011 | Muscarinic acetylcholine receptor M1 (Homo sapiens), P11229 | activation, % at 3 µM;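 active = activation above the run's mean compound activation plus 3 SD, cut at about 16% in these data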;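 note: peak over basal fluorescence ratio within a 140 s kinetic read after compound addition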
TAAR1 agonist: human TAAR1 agonists, primary screen, Fluo-8 calcium fluorescence, CHO RD-HGA16 cells; vehicle wells 0%, saturating PEA agonist 100%; activation, % at 3 µM; 360,000 tested, 0.99% active; AID 624467, 2012;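 active = activation above the mean activation of all test compounds in the run plus 3 SD, cut at about 38% in these data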
Target sequence (Q96RJ0 whole entry, looked up): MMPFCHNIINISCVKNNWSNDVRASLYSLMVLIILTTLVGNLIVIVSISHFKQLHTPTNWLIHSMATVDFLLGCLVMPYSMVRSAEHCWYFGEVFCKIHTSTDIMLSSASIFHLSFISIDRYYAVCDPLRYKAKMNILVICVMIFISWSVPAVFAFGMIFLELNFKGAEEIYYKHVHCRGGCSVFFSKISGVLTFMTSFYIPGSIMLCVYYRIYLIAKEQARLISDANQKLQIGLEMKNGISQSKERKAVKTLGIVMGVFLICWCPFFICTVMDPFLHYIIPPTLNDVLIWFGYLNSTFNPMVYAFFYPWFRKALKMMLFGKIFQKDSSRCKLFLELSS
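Benchmarks: low control DMSO, high control PEA (EC100); System: CHO RD-HGA16 cells carrying human TAAR1 plus Gα16; Detection: Fluo-8 fluorescence, 5 s baseline then 140 s kinetic read; Schedule: 17-24 h plating, Fluo-8 75 min 37 °C, 30 min RT; Read-out basis: % activation from peak over basal fluorescence ratio, DMSO-to-PEA scaled.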
HTR2A ag: mouse Htr2a agonists via beta-arrestin recruitment, primary screen, cell-based, luminescence. 5-hydroxytryptamine receptor 2A (Mus musculus), P35363. CHO-K1 mHTR2A beta-arrestin complementation; percent of 30 µM serotonin response. activation, % at 7.6 µM. 360,000 tested, 0.66% active. AID 624169, 2012;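 active = activation above a run cutoff, the mean activation of all tested compounds plus 3 SD, cut at about 14% in these data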;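 note: 0% = plate median of compound wells and 100% = 30 µM serotonin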
M1 antag: human M1 muscarinic receptor antagonists, primary screen, CHO-K1 cells, Fluo-8 calcium fluorescence, 1536-well | Muscarinic acetylcholine receptor M1 (Homo sapiens), P11229 | CHO-K1 hM1, ACh EC80 antagonist | inhibition, % at 3 µM | 360,000 tested, 1.3% active | AID 588852, 2011;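 active = percent inhibition above its own plate's cutoff, namely the mean of that plate's compound wells plus 3 SD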;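 note: peak over basal fluorescence ratio during 140 s after agonist addition; 0% = ACh EC80 plus DMSO and 100% = DMSO alone without agonist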
TAAR1 antag: human TAAR1 antagonists, primary screen, Fluo-8 calcium fluorescence, CHO RD-HGA16 cells | Trace amine-associated receptor 1 (Homo sapiens), Q96RJ0 | AID 624466, 2012 | inhibition, % at 3 µM | 360,000 tested, 1.5% active | antagonist;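 active = inhibition above a per-plate cutoff, the mean inhibition of test compounds on that plate plus 3 SD, cut at about 49% in these data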;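 note: 0% = DMSO plus EC80 beta-PEA response and 100% = DMSO alone without agonist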
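Assay system: RD-HGA16 CHO cells with stable hTAAR1 and Gα16 / Reagent: EC80 β-phenethylamine stimulus / Doses: 3 µM, single point / Timing: dye loading 75 min at 37 °C, then 30 min room temperature / Measured by: Fluo-8 intracellular calcium dye fluorescence, real-time kinetic reads / Controls: vehicle wells and EC80 agonist wells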
* marks the source's active call; other numbers are inactive results; . = no result shown.

SMILES	CHRM1 PAM	M1 ag	TAAR1 agonist	HTR2A ag	M1 antag	TAAR1 antag
CCCC(NCC(O)COc1ccc(-c2ccccc2)cc1)c1ccccc1 (stereo not drawn)	8	-1	40*	-4	-1	-6
C#CCN(C)Cc1ccccc1	4	-4	2	3	-29	-11
CCOC(=O)N1CCC(N2CCCC(C(=O)c3cc(C)c(OC)c(C)c3)C2)CC1 (stereo not drawn)	-27	-11	1	-3	78*	-10
COc1cccc(C(=O)NCC(=O)N2CCN(c3ccc(C(F)(F)F)cn3)CC2)c1	-13	-2	1	1	37*	8
COc1cccc(N2CCN(c3ncnc4c3[nH]c3ccccc34)CC2C)c1 (stereo not drawn)	.	.	16	.	.	89*
CC1=Nc2ccccc2/C1=C/c1nc(-c2ccc(C)s2)oc1O	-4	8	38*	-2	29	54*
CN1CCN(C(CNC(=O)c2ccc(Br)o2)c2ccc(F)cc2)CC1 (stereo not drawn)	2	-6	2	-3	-3	-10
CCOc1ccc(-c2n[nH]c(C)c2Oc2ccccc2OC)c(O)c1	12	-1	2	0	-11	12
Cc1cccc(NC(=O)CSCC(=O)Nc2ccccc2C(=O)NC2CC2)c1	6	-1	0	-1	-22	6
CCOC(=O)C1CCCN(C/C(O)=C(\C#N)c2nc(-c3ccc(Cl)cc3)cs2)C1 (stereo not drawn)	-10	25*	7	9	8	16
O=C(/C=C/c1cccc(O)c1)c1cccnc1	0	-2	7	-1	-2	4
CC(C)c1ccc(OCC(=O)Nc2ccc(S(=O)(=O)Nc3ccccn3)cc2)cc1	5	24*	18	0	-4	14
CN1CCc2c(sc(NC(=O)c3ccc(S(=O)(=O)N4CCc5ccccc54)cc3)c2C(N)=O)C1	.	.	27	.	.	50*
O=C(CCc1nnc(CCc2ccccc2)o1)NC(c1cccnc1)C(F)(F)F (stereo not drawn)	8	0	5	4	-11	-32
CCOC(=O)N1CCC(NC(=O)C2CCCN(Cc3nc(-c4cccc(Cl)c4)oc3C)C2)CC1 (stereo not drawn)	-21	-4	6	-5	37*	-7
CCCCCCCCCCCCN1[C@@H](CC(=O)OC)c2cc(F)ccc2S1(=O)=O	32*	3	4	3	-23	-7
O=C(Nc1cccc(C(=O)O)c1)/C(=C\c1cccc([N+](=O)[O-])c1)NC(=O)c1ccc(Br)cc1	-21	-6	0	5	61*	-3
CCOC(=O)C1CCCN(Cc2nc(N)nc(Nc3ccccc3OC)n2)C1 (stereo not drawn)	15	20*	6	-5	-9	4
O=[N+]([O-])c1ccccc1S(=O)(=O)N1CCN(CC2CC3C=CC2C3)CC1 (stereo not drawn)	8	-7	4	-8	1	17
CCOC(=O)c1c(C(C)(C)C)oc2ccc(OCC#N)cc12	-17	-4	7	4	28*	17
Cc1ccc(NC(=O)CSc2nnc(CNC(=O)c3ccco3)n2C)cc1C	6	-3	3	-6	-6	-28
CSc1nc(SC(C)C(=O)O)c2c3c(sc2n1)COC(C)(C)C3 (stereo not drawn)	8	-3	6	3	-9	-8
Cc1ccc(S(=O)(=O)N(CC(=O)Nc2cccc(N(C)S(C)(=O)=O)c2)c2ccc(Cl)c(Cl)c2)cc1	-1	-3	1	-3	4	19
COC(=O)C1=C(C)N(Cc2ccccc2C(F)(F)F)C(=NCc2ccccc2)NC1c1cccc(F)c1 (stereo not drawn)	.	.	6	.	.	-12
